Measured values taken from publication PMC4756412 (Journal of pharmaceutical sciences, 2016).
Entries after “also recorded” stand apart in the source; their conditions may differ. Bridge positions count the residues as written; N and C are the ends. Peptide text beside a SMILES is read from it.

Assays:
[1] = test system: blood-brain barrier; settings: completely reversed by 4 h following treatment; cited from earlier work
[2] = test system: blood-brain barrier; assay: NIRF imaging of IRdye800cw-PEG and R800 brain deposition; assay type: in vivo, mice; settings: 0.01 mmol/kg peptide i.v., ex vivo brain-to-plasma fluorescence ratio
Method in brief: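 Mice received test compound 0.010 mmol/kg or PBS i.v. After 5 min, IRDye 800CW PEG (~25 kDa, 0.01 μmol/kg) and R800 (P-gp substrate, 0.032 μmol/kg) were given i.v. Mice were killed by cardiac perfusion of 10% formaldehyde 20 min after treatment. Brains were imaged ex vivo by near-infrared scanner, and ROI fluorescence per unit tissue was divided by fluorescence per μL blood at the same time point.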

[3] = test system: MDCK-II cell monolayers; assay: Inhibition of junction resealing in MDCK cell monolayers; assay type: cell-based, canine; settings: peptide 1.0 mM apical and basolateral, TEER, 5- and 6-h time points
[4] = test system: MDCK-II cell monolayers; assay: Direct junction modulation of intact MDCK cell monolayers; assay type: cell-based, canine; settings: peptide 1.0 mM, Ca2+-sufficient buffer, 7- and 8-h time points
Method in brief: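 MDCK-II cells were seeded at 75,000 cells/well on 0.4 μm polyester Transwell membranes and grown 5–8 days, with starting TEER of 280–320 ohm.cm². Monolayers were washed in HBSS (25 mM glucose, 2 mM CaCl₂, 0.75 mM MgSO₄, 10 mM HEPES), with no Ca²⁺-free step. They were then exposed apically and basolaterally to test compound (1.0 mM) or none, and TEER was read hourly for 6–8 h by voltohmmeter.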

[5] = test system: blood-brain barrier; assay: In-situ rat brain perfusion, 14C-mannitol brain delivery; assay type: in vivo, Sprague-Dawley rats; settings: peptide 1.0 mM, 240-s perfusion, then 240-s 14C-mannitol
Method in brief: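 Sprague-Dawley rats were anaesthetised i.p. with ketamine 100 mg/kg plus xylazine 5 mg/kg. Perfusion via a left common carotid cannula at 5.0 mL/min began right after cardiac puncture: 20-s saline, 240-s test compound (1.0 mM) or vehicle, 240-s ¹⁴C-mannitol, then 5-s saline wash. Perfusate was filter-sterilised and oxygenated (95% air/5% CO₂, 37 °C). Rectal temperature was held at 36.5 ± 0.5 °C.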

[6] = test system: blood-brain barrier; assay: MRI of Gd-DTPA brain deposition after i.v. peptide; assay type: in vivo, Balb/c mice
[7] = Peptide stability in rat plasma; assay type: in vitro ADME; settings: rat plasma (NaHeparin)
Method in brief: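 Test compound in DMSO was spiked into heparinised rat plasma (final DMSO 0.6%) and shaken at 50 rpm at 37 °C for up to 8 or 72 h, about 2–3 half-lives. Samples were deproteinised with ACN:H₂O:EtOAc (6:1:1) and centrifuged at 17226 g. Remaining peptide was quantified by LC-MS/MS against a peptide internal standard, and half-life was calculated.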

[8] = 0.01 mmol/kg i.v., AUC over 42 min, posterior, midbrain, anterior
[9] = 0.001, 0.0032, 0.01 mmol/kg i.v., 42-min session

Ac-CDTPPVC-NH2 (disulfide 1-7 (inferred); SMILES CC(=O)N[C@H]1CSSC[C@@H](C(N)=O)NC(=O)[C@H](C(C)C)NC(=O)[C@@H]2CCCN2C(=O)[C@@H]2CCCN2C(=O)[C@H]([C@@H](C)O)NC(=O)[C@H](CC(=O)O)NC1=O) [ADTC5]
duration for which BBB modulation was observed [1]: 2 h

CC(=O)N[C@@H](CO)C(=O)N[C@@H](Cc1c[nH]cn1)C(=O)N[C@@H](C)C(=O)N[C@H](C(=O)N[C@@H](C)C(=O)N[C@@H](CO)C(N)=O)C(C)C [HAV4] (Ac-SHAVAS-NH2)
brain deposition of IRdye800cw-PEG, 5-min pretreatment [2]: higher than in saline-treated controls | inhibition of junction resealing compared to HBSS [3]: significantly inhibited the resealing; also recorded: inhibited the junction resealing | lowering of TEER of intact monolayers compared to HBSS [4]: lowered the TEER values significantly | passage of 14C-mannitol into rat brain compared to vehicle [5]: significantly enhanced | Gd-DTPA enhancement after 1-h peptide pretreatment [6, 8]: did not produce any Gd-DTPA enhancement | Gd-DTPA enhancement after 2-h peptide pretreatment [6, 8]: did not produce any Gd-DTPA enhancement | maximum enhancement of Gd-DTPA compared to background at 0 time point ([6]; 0.010 mmol/kg i.v., posterior region, Gd-DTPA 0.4 mmol/kg, 42-min MRI session): up to fivefold | duration of BBB modulation (Gd-DTPA) ([6]; 0.01 mmol/kg i.v., various pretreatment times, MRI): < 1 h | AUC of Gd-DTPA deposition vs vehicle, anterior region [6, 9]: significantly higher than those of the vehicle group at all peptide doses examined | AUC of Gd-DTPA deposition vs vehicle, midbrain [6, 9]: only treatment with 0.01 mmol/kg showed significant enhancement compared to vehicle | AUC of Gd-DTPA deposition vs vehicle, posterior region [6, 9]: significantly higher than those of the vehicle group at all peptide doses examined | increase in brain delivery of Gd-DTPA ([6]; following peptide treatment): 3-4 fold | half-life [7]: 2.4 h
